# In ChEMBL document CHEMBL3526018, “Metabolites of PPI-2458, a selective, irreversible inhibitor of methionine aminopeptidase-2: structure determination and in vivo activity” (Drug Metab Dispos, 2013):
# The source made the active and inactive calls. The rule behind the calls is not given here.
# Tests used:
# Rattus norvegicus [1] = assay: Inhibition of MetAP2 level in Sprague-Dawley rat lung assessed as free enzyme level at 0.3 mg/kg, iv by ELISA; type: functional, organism-based; design: dose 0.3 mg/kg
# Summary of the method: (§1)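 Male Sprague-Dawley rats (200-225 g, n=3 per group) were dosed once IV at 0.3 mg/kg or PO at 0.3 or 3.0 mg/kg, in 11% HPCD in water. Blood, liver, lung, thymus and pooled non-mesenteric lymph nodes were taken at ~24 h and lysed or homogenized with NP-40. Free MetAP2 was measured by ELISA and expressed as % of vehicle.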
# [2] = Oral steady-state volume of distribution in non-Hodgkin lymphoma patient at 15 mg, po alternate days for 21 days; type: ADME, organism-based; conditions: human, in vivo, read-out: Vss/F
# Summary of the method: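 Non-Hodgkin lymphoma patients given oral capsules every other day for 21 days. Plasma sampled predose and at 15, 30 min and 1, 2, 3, 4, 6, 8, 24, 48 h after the first dose. Protein precipitated, extract reconstituted, parent and metabolites quantified by validated LC-MS/MS. CL/F and Vss/F derived from the administered dose.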
# CYP3A4 (Homo sapiens) = assay: Activity of human recombinant CYP3A4 assessed as ((3R,4S,5S,6R)-4-((2R,3R)-3-((E)-4-hydroxy-3-methylbut-2-en-1-yl)-2-methyloxiran-2-yl)-5-methoxy-1-oxaspiro[2.5]octan-6-yl((R)-1-amino-3-methyl-1-oxobutan-2-yl)carbamate) formation per pmol of enzyme
# [3] = Metabolic stability in monkey liver microsomes assessed as retention time of ((3R,4S,5S,6R)-4-((2R,3R)-3-((E)-4-hydroxy-3-methylbut-2-en-1-yl)-2-methyloxiran-2-yl)-5-methoxy-1-oxaspiro[2.5]octan-6-yl((R)-1-amino-3-methyl-1-oxobutan-2-yl)carbamate) at 5 mM by LC/MS analysis; type: ADME, Macaca mulatta; conditions: rhesus monkey, 5000 µM
# Summary of the method: (§2)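 Liver microsomes (pooled male/female) in 100 mM KPO4 pH 7.4 with PPI-2458 (5 mM stock), pre-incubated 5 min at 37°C, then 10 mM NADPH added; 20 min at 37°C with shaking. Time-zero and no-NADPH controls. Quenched with CH3CN; supernatant dried and redissolved in water. Analysed by LC-MS, ESI+ full scan 300–800 amu, C18 column, 10→50% B gradient.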
# Rattus norvegicus [4] = assay: Inhibition of MetAP2 level in Sprague-Dawley rat whole blood assessed as free enzyme level at 3 mg/kg, po by ELISA; type: functional, organism-based; design: dose 3 mg/kg; summary of the method: as §1
# CYP3A5 (Homo sapiens) [5] = assay: Ratio of Vmax to Km for human recombinant CYP3A5 assessed as ((3R,4S,5S,6R)-4-((2R,3R)-3-((E)-4-hydroxy-3-methylbut-2-en-1-yl)-2-methyloxiran-2-yl)-5-methoxy-1-oxaspiro[2.5]octan-6-yl((R)-1-amino-3-methyl-1-oxobutan-2-yl)carbamate) formation; conditions: recombinant enzyme
# Rattus norvegicus [6] = assay: Inhibition of MetAP2 level in Sprague-Dawley rat lymph nodes assessed as free enzyme level at 3 mg/kg, po by ELISA; type: functional, organism-based; design: dose 3 mg/kg; summary of the method: as §1
# [7] = Apparent oral clearance in non-Hodgkin lymphoma patient at 15 mg, po alternate days for 21 days; type: ADME, organism-based; conditions: human, in vivo
# Summary of the method: (§3)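 Oral PPI-2458 given every other day to lymphoma patients. Plasma sampled pre-dose and at 15 min, 30 min, 1, 2, 3, 4, 6, 8, 24 and 48 h after the first dose. Parent and metabolites were measured by LC-MS/MS after protein precipitation, evaporation and reconstitution. CL/F was computed only for parent and summed analytes. For metabolites, t1/2 is an apparent first-phase value.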
# Liver = assay: Metabolic stability in mouse liver microsomes assessed as retention time of ((3R,4S,5S,6R)-4-((2R,3R)-3-(((R)-3,3-dimethyloxiran-2-yl)methyl)-2-methyloxiran-2-yl)-5-methoxy-1-oxaspiro[2.5]octan-6-yl ((R)-1-amino-3-methyl-1-oxobutan-2-yl)carbamate) at 5 mM by LC/MS analysis; type: ADME; conditions: 5000 µM; summary of the method: as §2
# Cytochrome P450 3A4 = Cytochrome P450 3A4 (Homo sapiens, UniProt P08684); assay: Inhibition of CYP3A4 activity in human liver microsomes using midazolam as a substrate by LC/MS analysis; type: ADME
# Cytochrome P450 3A4, sequence (P08684 whole entry): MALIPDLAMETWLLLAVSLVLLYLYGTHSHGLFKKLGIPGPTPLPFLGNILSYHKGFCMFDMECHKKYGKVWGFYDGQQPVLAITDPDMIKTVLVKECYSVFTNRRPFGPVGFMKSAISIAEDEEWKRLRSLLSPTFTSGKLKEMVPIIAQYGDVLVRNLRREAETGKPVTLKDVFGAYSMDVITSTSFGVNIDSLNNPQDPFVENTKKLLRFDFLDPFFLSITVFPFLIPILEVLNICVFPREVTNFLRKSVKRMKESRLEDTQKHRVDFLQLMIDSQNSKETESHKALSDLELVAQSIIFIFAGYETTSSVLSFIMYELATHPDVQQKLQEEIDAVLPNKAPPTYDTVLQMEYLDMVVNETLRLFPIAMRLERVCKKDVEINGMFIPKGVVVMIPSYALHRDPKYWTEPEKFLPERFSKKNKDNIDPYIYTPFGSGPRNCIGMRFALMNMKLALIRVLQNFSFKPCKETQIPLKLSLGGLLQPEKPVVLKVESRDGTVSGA
# Liver microsome [8] = assay: Metabolic stability in human liver microsomes assessed as retention time of ((3R,4S,5S,6R)-4-((2R,3R)-3-(((S)-3,3-dimethyloxiran-2-yl)methyl)-2-methyloxiran-2-yl)-5-methoxy-1-oxaspiro[2.5]octan-6-yl ((R)-1-amino-3-methyl-1-oxobutan-2-yl)carbamate) at 5 mM by LC/MS analysis; type: ADME; conditions: 5000 µM
# [9] = Metabolic stability in monkey liver microsomes assessed as retention time of ((3R,4S,5S,6R)-5-methoxy-4-((2R,3R)-2-methyl-3-(3-methylbut-2-en-1-yl)oxiran-2-yl)-1-oxaspiro[2.5]octan-6-yl ((R)-1-amino-3-hydroxy-3-methyl-1-oxobutan-2-yl)carbamate) at 5 mM by LC/MS analysis; type: ADME, Macaca mulatta; conditions: rhesus monkey, 5000 µM; summary of the method: as §2
# Liver microsome [10] = assay: Metabolic stability in rat liver microsomes assessed as retention time of ((3R,4S,5S,6R)-5-methoxy-4-((2R,3R)-2-methyl-3-(3-methylbut-2-en-1-yl)oxiran-2-yl)-1-oxaspiro[2.5]octan-6-yl ((R)-1-amino-3-hydroxy-3-methyl-1-oxobutan-2-yl)carbamate) at 5 mM by LC/MS analysis; type: ADME; conditions: 5000 µM; summary of the method: as §2
# CYP3A5 (Homo sapiens) [11] = assay: Activity of human recombinant CYP3A5 assessed as ((3R,4S,5S,6R)-4-((2R,3R)-3-(((S)-3,3-dimethyloxiran-2-yl)methyl)-2-methyloxiran-2-yl)-5-methoxy-1-oxaspiro[2.5]octan-6-yl ((R)-1-amino-3-methyl-1-oxobutan-2-yl)carbamate) formation per pmol of enzyme
# [12] = target: Methionine aminopeptidase 2 (Homo sapiens) (UniProt P50579); assay: Inhibition of human MetAP2 assessed as remaining enzyme activity after 1 hr
# Methionine aminopeptidase 2 (Homo sapiens), sequence (P50579 2-478 limits assumed): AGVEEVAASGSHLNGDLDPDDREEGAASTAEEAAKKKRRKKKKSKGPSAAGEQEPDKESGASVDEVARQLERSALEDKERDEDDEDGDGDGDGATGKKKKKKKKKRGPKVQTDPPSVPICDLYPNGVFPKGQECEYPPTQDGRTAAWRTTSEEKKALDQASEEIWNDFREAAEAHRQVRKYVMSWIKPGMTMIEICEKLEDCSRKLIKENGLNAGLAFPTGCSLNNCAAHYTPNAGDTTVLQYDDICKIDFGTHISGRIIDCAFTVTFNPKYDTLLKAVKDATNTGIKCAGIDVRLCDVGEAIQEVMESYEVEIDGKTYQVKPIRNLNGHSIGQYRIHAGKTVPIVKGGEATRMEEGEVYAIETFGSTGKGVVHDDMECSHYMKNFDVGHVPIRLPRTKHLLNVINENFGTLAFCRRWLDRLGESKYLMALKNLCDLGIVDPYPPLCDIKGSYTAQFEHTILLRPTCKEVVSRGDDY
# Summary of the method: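 The hMetAP2 assay follows the fraction of active enzyme remaining during an 8 h incubation with inhibitor, relative to an enzyme-only control.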
# Rattus norvegicus [13] = assay: Inhibition of MetAP2 level in Sprague-Dawley rat whole blood assessed as free enzyme level at 0.3 mg/kg, iv by ELISA; type: functional, organism-based; design: dose 0.3 mg/kg; summary of the method: as §1
# [14] = Cmax in non-Hodgkin lymphoma patient at 15 mg, po alternate days for 21 days; type: ADME, organism-based; design: dose 15 mg, route oral; conditions: human, in vivo; summary of the method: as §3
compound,measurement,setting,value
CO[C@@H]1[C@H](OC(=O)N[C@@H](C(N)=O)C(C)C)CC[C@]2(CO2)[C@H]1[C@@]1(C)O[C@@H]1CC=C(C)C [PPI-2458],inhibition,Rattus norvegicus [1],Active
same,Vd/F,[2],415 L
same,Vmax,CYP3A4 (Homo sapiens),1.41 pmol/min
same,Drug metabolism,[3],metabolite_detected
same,inhibition,Rattus norvegicus [4],Active
same,Vmax/Km,CYP3A5 (Homo sapiens) [5],0.031 µL/min
same,inhibition,Rattus norvegicus [6],Active
same,CL/F,[7],5880 mL/min
same,Drug metabolism,Liver,metabolite_detected
same,Ki,Cytochrome P450 3A4,58 µM
same,Drug metabolism,Liver microsome [8],metabolite_detected
same,Drug metabolism,[9],metabolite_detected
same,Drug metabolism,Liver microsome [10],metabolite_detected
same,Vmax,CYP3A5 (Homo sapiens) [11],1.42 pmol/min
same,Activity,[12],12%
same,inhibition,Rattus norvegicus [13],Active
same,Cmax,[14],55 ng/mL
